# Hits are enriched below; roughly 1.5% of the tested compounds scored in any of these assays.
# APJ antagonist: blocks the human apelin receptor APJ; P35414; CHO-K1 APJ beta-arrestin complementation, luminescence; inhibition, % at 20 µM; 330,000 compounds, 0.32% hits;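 active means inhibition above about 40% at 20 µM, limit read from the data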;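 further: cells challenged with 10 nM apelin-13 agonist together with compound; plate controls were apelin-13 plus DMSO wells for no effect and DMSO wells lacking apelin-13 for full effect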
# CCR6 antag: blocks CCL20-driven beta-arrestin recruitment at human CCR6; CHO-K1 CCR6 PathHunter beta-arrestin, luminescence, CCL20-stimulated; AID 493098; 340,000 compounds, 0.49% hits; P51684; inhibition, % at 20 µM;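 active means compounds whose inhibition of the agonist-driven luminescence signal at 20 µM reaches about 50%, limit read from the data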;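 further: cells stimulated with CCL20 at 14 nM final; plate controls were DMSO with CCL20 for no effect and DMSO without agonist for full effect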
# CXCR6 block: CXCR6 (human) receptor inhibition | O00574 | CHO-K1 PathHunter CXCR6 beta-arrestin, luminescence | inhibition, % at 20 µM | 360,000 compounds, 0.36% hits; in the data active means inhibition above about 34%, passing the limit was not always enough;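 further: antagonist mode with CXCL16 agonist at 10 nM final; 0% = 10 nM CXCL16 with DMSO and 100% = unstimulated wells without agonist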
# hiPSC survival: enhancers of human iPSC single-cell survival; hiPSC single-cell survival, ATPlite luminescence; 100% = ROCK inhibitor wells, 0% = DMSO; survival enhancement, % at 20 µM; 360,000 compounds, 0.044% hits; in the data active means survival enhancement above about 18%;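 further: cells exposed to compounds for 16 hours before the ATP read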
# EBI2 antag: EBI2 (human) antagonism. P32249. inhibition, % at 5 µM. 360,000 compounds, 0.81% hits. EBI2 beta-arrestin recruitment, luminescence, 7a,25-OHC stimulated. AID 651636; in the data active means inhibition above about 38%;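 further: enzyme fragment complementation signal reports receptor beta-arrestin coupling in cells; 0% = agonist plus DMSO wells and 100% = wells without agonist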
# Target sequence (P32249 whole entry, looked up, the tested form may be a part): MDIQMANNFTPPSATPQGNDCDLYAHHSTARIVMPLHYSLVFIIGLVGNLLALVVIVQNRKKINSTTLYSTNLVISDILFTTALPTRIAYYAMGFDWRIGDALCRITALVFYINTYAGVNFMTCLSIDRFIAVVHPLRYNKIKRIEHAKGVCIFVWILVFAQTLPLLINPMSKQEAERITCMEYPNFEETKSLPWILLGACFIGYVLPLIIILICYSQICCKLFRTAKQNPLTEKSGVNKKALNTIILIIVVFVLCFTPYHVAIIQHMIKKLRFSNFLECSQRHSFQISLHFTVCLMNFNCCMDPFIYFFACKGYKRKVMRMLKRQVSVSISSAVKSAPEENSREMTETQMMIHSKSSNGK
# APJ ag: activates the human apelin receptor APJ; P35414; CHO-K1 APJ PathHunter beta-arrestin, luminescence; 0% DMSO wells, 100% apelin; activation, % at 20 µM; 330,000 compounds, 0.11% hits; AID 2520;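 active means activation more than six SD over the plate average, tested at 20 µM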;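 further: 0% = DMSO alone and 100% = apelin-13 at 10 nM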
#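 Assay system: engineered CHO-K1 APJ arrestin reporter cells; Amount: 1000 CHO-K1 reporter cells seeded per well; Dosing: one dose, 20 µM compound, 1% DMSO; Times: compound stimulation 90 min at 25 °C, detection 60 min; Measured by: luminescent beta-gal fragment complementation, chemiluminescent substrate; Read-out: APJ–arrestin association signal; Controls: DMSO vs Apelin-13 10 nM.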
# * = called active by the depositor; x = not tested or not shown.
SMILES,APJ antagonist,CCR6 antag,CXCR6 block,hiPSC survival,EBI2 antag,APJ ag
O=C(Nc1nc(-c2cc(F)ccc2F)cs1)c1ccccn1,68*,65*,41*,-1,27,-7
c1ccc(Cn2cnc3ccccc32)cc1,-22,-10,-1,-1,-4,-5
O=C(CCC(=O)Nc1cccc(Cl)c1)N/N=C/c1cc([N+](=O)[O-])ccc1O,27,38,16,0,-6,-7
CC(=O)Nc1ccc(Nc2c3c4c(cccc4n(C)c2=O)C(=O)c2ccccc2-3)cc1,21,52*,26,-3,13,-1
NC[C@H](Cc1ccccc1)NCCCCC1CCCCC1,8,0,-5,0,-9,-5
O=C(COC(=O)c1ccccc1OCc1ccccc1Cl)NCC1CCCO1 (stereo not drawn),-2,16,16,0,11,-3
Cc1oc2c(c1C(=O)c1ccccc1)C(=O)C(=O)c1ccccc1-2,-11,71*,36,-2,-4,9
Cc1ccc(NS(=O)(=O)c2ccc3c(c2)CC(=O)N3)c(C)c1,14,-2,-13,31*,-2,-2
OC(Cc1ccnc2ccccc12)C(Cl)(Cl)Cl (stereo not drawn),x,2,2,-2,4,x
O=C(OCc1ccc(O)cc1)c1c(-c2ccsc2)oc2ccc(N3CCOCC3)cc12,2,-1,-4,-4,1,18
Cc1cc(N/N=C/c2ccc(O)cc2O)nc(-n2nc(C)cc2C)n1,x,93*,92*,1,84*,x
COc1cc(OC)cc(C(=O)N[C@H](C(=O)OCC(=O)c2c[nH]c3ccccc23)C(C)C)c1,-8,3,4,-2,30,0
COc1ccc(C(O)CNc2ccc(C)cc2)cc1 (stereo not drawn),-16,15,1,2,66*,14
CC(NC(=O)c1ccccc1)c1nnc(SCC(=O)NC2CCCC2)n1C (stereo not drawn),-8,6,0,0,-5,-2
O=C(/C=C/c1ccc(Cl)c(Cl)c1)N1CCc2ccccc21,4,13,4,0,21,-4
CSCCC(NC(=O)c1ccccc1Cl)C(=O)NNC(=O)c1ccncc1 (stereo not drawn),6,1,-4,0,-4,-6
Cc1noc(C)c1NC(=O)N(C)C[C@H]1OCc2cn(nn2)CCCC(=O)N([C@@H](C)CO)C[C@@H]1C,x,x,19,0,4,x
Cc1ccc(C(=O)NCC(=O)OCC(=O)N(CC(C)C)c2c(N)n(Cc3ccccc3)c(=O)[nH]c2=O)s1,x,x,-2,-1,1,x
FC(F)(F)c1nnc(-c2ccccc2)nc1Oc1ccc(Cl)cc1Cl,8,56*,29,-2,-8,-4
CCc1n[nH]c(=S)n1/N=C/c1cc(OC)cc([N+](=O)[O-])c1O,42*,62*,40,0,-3,-6
O=C(Nc1ccc(Cl)cc1Cl)c1cccc(N2C(=O)C=CC2=O)c1,-5,47,105*,0,-4,-1
Cc1ccccc1C(=O)NC(=S)Nc1ccc(Oc2ccc(Cl)cc2)cc1,36,53*,25,0,22,-6
Cc1ccc(CN2CCN(Cc3cn(C)nc3C)CC2CCO)o1 (stereo not drawn),18,5,8,22*,-1,-1
O=C(NCCOc1ccccc1)c1cc([N+](=O)[O-])ccc1N1CCOCC1,-38,15,6,1,59*,-2
COc1ccc(NC(=O)c2cc(S(=O)(=O)N3CCc4ccccc43)cn2C)cc1OC,0,12,0,-2,24,1
SMILES,APJ antagonist,CCR6 antag,CXCR6 block,hiPSC survival,EBI2 antag,APJ ag
Cc1ccc(-c2noc(CC(=O)c3ccc([N+](=O)[O-])cc3)n2)cc1,x,42,23,1,-2,x
Cc1noc(C)c1S(=O)(=O)N(C)C[C@@H]1OCc2cnnn2CCCC(=O)N([C@H](C)CO)C[C@@H]1C,x,x,-4,0,2,x
CCN(CC)c1ccc(C(=C2C=CC(=[N+](CC)CC)C=C2)c2ccccc2)cc1,x,117*,103*,-4,32,x
Cc1cc(N2CCN(C)CC2)ccc1NC(=O)c1c2c(nc3ccccc13)CCN(Cc1ccccc1)C2,-16,0,-11,-1,-5,16*
COc1ccc2sc(-c3ccccc3OC)c(-c3ccc(OCCN(C)C)cc3)c2c1,x,52*,-3,-1,-2,x
CC(=O)n1cc(Nc2ccccc2C(=O)O)c2ccccc21,19,27,6,-1,1,-6
Cc1ccc(C(=O)Nc2ccc(S(=O)(=O)Nc3cnc4ccccc4n3)cc2)cc1,-7,6,4,0,-4,-2
CCN1C(c2ccccc2)=C(c2ccccc2)S/C1=C/C=C1\SC(=S)N(C)C1=O,x,-74,-16,0,-5,x
N#Cc1ccc(Nc2nc(-c3ccc(O)cc3O)cs2)cc1C(F)(F)F,3,4,-23,0,56*,6
COc1ccc2oc(-c3ccc(NC(=O)c4ccc(N5CCOCC5)c([N+](=O)[O-])c4)cc3)nc2c1,-5,4,6,-2,-9,10
O=C(Nc1cc(Cl)ccc1-n1cncn1)c1cccc(S(=O)(=O)N2CCOCC2)c1,-2,11,-7,0,-3,-5
Cc1ccccc1C1=C/C(=C(\SS/C(C(=O)c2ccc(OCC(=O)O)c(Cl)c2Cl)=C2\C=C(c3ccccc3C)SS2)C(=O)c2ccc(OCC(=O)O)c(Cl)c2Cl)SS1,x,62*,29,2,13,x
CC(C)c1ccc(NC(=O)CN2C(=O)NC3(CCCCCCC3)C2=O)cc1,9,12,7,2,5,-4
CCN(CC)c1ccc(/C=C2\CCC(/C=C(/C#N)C(=O)Nc3ccccc3F)=C2N2CCOCC2)cc1,x,102*,45*,-2,27,x
O=C(c1ccc([N+](=O)[O-])cc1)N1CCN(c2ncc(Br)cn2)CC1,10,2,1,0,20,-5
Cc1ccc(S(=O)(=O)Nc2cccc3ncccc23)s1,91*,96*,63*,-1,73*,-18
Cc1cc(Cl)ccc1N=c1ssnc1Cl,14,39,14,4,38*,-2
CNC(CC(=O)c1ccc([N+](=O)[O-])cc1)C(Cl)(Cl)Cl (stereo not drawn),x,x,90*,-2,-1,x
CC1(C)Cc2c(c(N3CCOCC3)nc3sc4c(NCc5ccccc5)nnnc4c23)CS1,20,20,6,2,76*,-1
O=[N+]([O-])c1ccc(/C=N/n2c(C3CCCCC3)n[nH]c2=S)cc1,16,56*,20,3,12,-2
Cn1c(=Nc2ccc(N3CCOCC3)cc2)ccc2ccccc21,-3,-5,7,1,6,0
Cc1ccc(-n2c(=O)c3ccc(C(=O)NCc4ccco4)cc3n(Cc3ccccc3C#N)c2=O)cc1,86*,35,35,2,14,-13
C[C@H](NC(=O)c1nc[nH]c1C(=O)NCCCCCN)C(=O)OCc1ccccc1,9,-3,-3,15,4,4
CC(C)OC(=O)N(C)C[C@H]1OCc2cn(nn2)CCCC(=O)N([C@H](C)CO)C[C@@H]1C,x,x,-1,-2,-2,x

# Screening results from PubChem BioAssay.
